Test results published in ChEMBL document CHEMBL1165950, “Design and synthesis of new potent anticancer pyrazoles with high FLT3 kinase inhibitory selectivity” (Bioorg Med Chem, 2010).

How the values were obtained:
Assay type in all cases: functional
COLO 205 = test: Cytotoxicity against human COLO205 cells assessed as cell growth at 100 nM after 48 hrs by sulforhodamine B assay; conditions: COLO 205, 48 h, read-out: Activity
OVCAR-4 [1] = test: Cytotoxicity against human OVCAR4 cells assessed as cell growth at 100 nM after 48 hrs by sulforhodamine B assay; conditions: OVCAR-4, 48 h, read-out: Activity
T47D = test: Cytotoxicity against human T47D cells assessed as cell growth at 0.001 uM after 48 hrs by sulforhodamine B assay; conditions: read-out: Activity
HL-60(TB) [2] = test: Cytotoxicity against human HL-60(TB) cells assessed as cell growth at 1 uM after 48 hrs by sulforhodamine B assay; conditions: HL-60, 48 h, read-out: Activity
Summary of the method: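 NCI 60-cell panel. Cells are grown in RPMI 1640 with 5% FBS and 2 mM L-glutamine, seeded at 5000–40,000 cells/well according to doubling time, and preincubated 24 h. Time-zero plates are TCA-fixed. Compound from DMSO stock is given at five 10-fold or 1/2-log concentrations for 48 h at 37 °C, 5% CO2. Suspension cells are fixed with 80% TCA (final 16%) and SRB-stained, with absorbance at 515 nm. Percent growth is derived from Tz, control and test readings.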

SK-MEL-28 = test: Cytotoxicity against human SK-MEL-28 cells assessed as cell growth at 10 uM; conditions: read-out: Activity
Summary of the method: (§1)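 NCI-60 screen: cells grown in RPMI 1640 with 5% FBS and 2 mM L-glutamine, plated at 5000–40,000 cells/well according to doubling time, and preincubated 24 h at 37 °C, 5% CO2. The single 10 µM dose (DMSO stock) was added, then incubated 48 h. Cells were TCA-fixed and stained with 0.4% SRB, read at 515 nm, and growth % calculated against time-zero and control plates.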

TK-10 = test: Cytotoxicity against human TK10 cells assessed as cell growth at 10 uM; conditions: read-out: Activity; summary of the method: as §1
MCF7 = test: Cytotoxicity against human MCF7 cells assessed as cell growth at 10 uM; conditions: read-out: Activity; summary of the method: as §1
[3] = Cytotoxicity against human Hs 578T cells assessed as cell growth at 10 uM; conditions: read-out: Activity
Summary of the method: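 Single-dose NCI-60 screen at 10 µM. Cells were grown in RPMI 1640 with 5% FBS and 2 mM L-glutamine, then treated for 48 h at 37 °C. Protein was measured by SRB staining with absorbance at 515 nm. Percentage growth was recorded, and inhibition percentage was calculated as 100 minus growth percentage.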

NCI-H522 = test: Cytotoxicity against human NCI-H522 cells assessed as cell growth at 1 uM after 48 hrs by sulforhodamine B assay; conditions: NCI-H522, 48 h, read-out: Activity
KM12 = test: Cytotoxicity against human KM12 cells assessed as cell growth at 1 uM after 48 hrs by sulforhodamine B assay; conditions: KM12, 48 h, read-out: Activity
HL-60(TB) [4] = test: Growth inhibition of human HL-60(TB) cells after 48 hrs by sulforhodamine B assay; conditions: HL-60, 48 h
Summary of the method: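 NCI 60-cell SRB screen. Cells in RPMI 1640 with 5% FBS and 2 mM L-glutamine are preincubated 24 h, then exposed to five concentrations (10-fold or 1/2-log dilutions from DMSO stock) for 48 h at 37 °C. Suspension cells are fixed with 80% TCA (final 16%), and A515 is read. IC50 is taken as the concentration where [(Ti−Tz)/(C−Tz)]×100 = 50, i.e. 50% reduction in net protein increase.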

NCI-H226 = test: Cytotoxicity against human NCI-H226 cells assessed as cell growth at 0.001 uM after 48 hrs by sulforhodamine B assay; conditions: NCI-H226, 48 h, read-out: Activity
U-251 = test: Cytotoxicity against human U251 cells assessed as cell growth at 0.01 uM after 48 hrs by sulforhodamine B assay; conditions: U-251, 48 h, read-out: Activity
RXF 393 = test: Cytotoxicity against human RXF393 cells assessed as cell growth at 0.01 uM after 48 hrs by sulforhodamine B assay; conditions: RXF 393, 48 h, read-out: Activity
UO-31 [5] = test: Cytotoxicity against human UO31 cells assessed as cell growth at 0.01 uM after 48 hrs by sulforhodamine B assay; conditions: UO-31, 48 h, read-out: Activity
OVCAR-4 [6] = test: Cytotoxicity against human OVCAR4 cells assessed as cell growth at 0.001 uM after 48 hrs by sulforhodamine B assay; conditions: OVCAR-4, 48 h, read-out: Activity
NCI/ADR-RES = test: Cytotoxicity against human NCI/ADR-RES cells assessed as cell growth at 0.001 uM after 48 hrs by sulforhodamine B assay; conditions: read-out: Activity
SNB-19 = test: Growth inhibition of human SNB19 cells after 48 hrs by sulforhodamine B assay; conditions: SNB-19, 48 h; for CC50: read-out: LC50 (the source's name)
Summary of the method: (§2)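 NCI 60-cell screen, five-dose mode. Cells grown in RPMI 1640 with 5% FBS and 2 mM L-glutamine and plated at 5000-40,000 cells/well according to doubling time. After 24 h preincubation, a Tz plate was TCA-fixed. Five concentrations (10-fold or 1/2 log dilutions) were applied for 48 h at 37 °C. SRB staining read at 515 nm. IC50 taken from [(Ti-Tz)/(C-Tz)]×100 = 50.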

SNB-75 [7] = test: Growth inhibition of human SNB75 cells after 48 hrs by sulforhodamine B assay; conditions: SNB-75, 48 h; for CC50: read-out: LC50 (the source's name); summary of the method: as §2
UO-31 [8] = test: Growth inhibition of human UO31 cells after 48 hrs by sulforhodamine B assay; conditions: UO-31, 48 h; for CC50: read-out: LC50 (the source's name); summary of the method: as §2
DU-145 = test: Cytotoxicity against human DU145 cells assessed as cell growth at 1 uM after 48 hrs by sulforhodamine B assay; conditions: DU-145, 48 h, read-out: Activity
HCT-116 = test: Cytotoxicity against human HCT116 cells assessed as cell growth at 10 uM after 48 hrs by sulforhodamine B assay; conditions: HCT-116, 48 h, read-out: Activity
SF-539 = test: Cytotoxicity against human SF539 cells assessed as cell growth at 10 uM after 48 hrs by sulforhodamine B assay; conditions: SF-539, 48 h, read-out: Activity
SNB-75 [9] = test: Cytotoxicity against human SNB75 cells assessed as cell growth at 10 uM after 48 hrs by sulforhodamine B assay; conditions: SNB-75, 48 h, read-out: Activity
BT-549 = test: Cytotoxicity against human BT549 cells assessed as cell growth at 10 uM after 48 hrs by sulforhodamine B assay; conditions: BT-549, 48 h, read-out: Activity
Summary of the method: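 NCI-60 five-dose screen. Cells were grown in RPMI 1640 with 5% FBS and 2 mM L-glutamine, plated at 5000–40,000 cells/well and preincubated for 24 h. Time-zero plates were TCA-fixed. DMSO-solubilized drug was added at five concentrations (10-fold or ½-log serial dilutions) for 48 h at 37 °C, 5% CO2. Cells were TCA-fixed, stained with 0.4% SRB and read at 515 nm. Percent growth used time-zero, control and test absorbances.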

| SMILES | growth at 0.1 µM (COLO 205) [%] | growth at 0.1 µM (OVCAR-4 [1]) [%] | growth at 0.001 µM (T47D) [%] | growth at 1 µM (HL-60(TB) [2]) [%] | growth at 10 µM (SK-MEL-28) [%] | growth at 10 µM (TK-10) [%] | growth at 10 µM (MCF7) [%] | growth at 10 µM [3] [%] | growth at 1 µM (NCI-H522) [%] | growth at 1 µM (KM12) [%] | GI50 (HL-60(TB) [4]) [µM] | LC50 (HL-60(TB) [4]) [µM] | TGI (HL-60(TB) [4]) [µM] | growth at 0.001 µM (NCI-H226) [%] | growth at 0.01 µM (U-251) [%] | growth at 0.01 µM (RXF 393) [%] | growth at 0.01 µM (UO-31 [5]) [%] | growth at 0.001 µM (OVCAR-4 [6]) [%] | growth at 0.001 µM (NCI/ADR-RES) [%] | GI50 (SNB-19) [µM] | also measured |
| --- | --- | --- | --- | --- | --- | --- | --- | --- | --- | --- | --- | --- | --- | --- | --- | --- | --- | --- | --- | --- | --- |
| COc1cc(C)cc(-c2c(-c3ccnc(-c4ccc(N(C)C)cc4)c3)cnn2CC#N)c1 | 7 | 33 | 90 | -27 | 42.1 | 36.6 | 2.45 | 30.8 | -53 | -43 | 0.105 | > 100 | 0.465 | 95 | 41 | 84 | 63 | 92 | 96 | 0.362 | TGI (SNB-19): > 100 µM; CC50 (SNB-19): > 100 µM; GI50 (SNB-75 [7]): 0.0694 µM; TGI (SNB-75 [7]): > 100 µM; CC50 (SNB-75 [7]): > 100 µM; GI50 (UO-31 [8]): 0.508 µM; TGI (UO-31 [8]): > 100 µM; CC50 (UO-31 [8]): > 100 µM; growth at 1 µM (DU-145): -47%; growth at 10 µM (HCT-116): -27%; growth at 10 µM (SF-539): 2%; growth at 10 µM (SNB-75 [9]): 11%; growth at 10 µM (BT-549): -25% |
| Cc1cc(O)cc(-c2nn(CC#N)cc2-c2ccnc(-c3ccc(N(C)C)cc3)c2)c1 | 94 | 101 | 93 | 2 | 38.1 | 52.5 | 14.9 | 47.7 | -13 | -9 | 3.14 | > 100 | 12.9 | 100 | 94 | 104 | 84 | 104 | 97 | 4.54 | TGI (SNB-19): 43.9 µM; CC50 (SNB-19): > 100 µM; GI50 (SNB-75 [7]): 1.86 µM; TGI (SNB-75 [7]): 5.94 µM; CC50 (SNB-75 [7]): > 100 µM; GI50 (UO-31 [8]): 3.23 µM; TGI (UO-31 [8]): 32.5 µM; CC50 (UO-31 [8]): > 100 µM; growth at 1 µM (DU-145): -7%; growth at 10 µM (HCT-116): -81%; growth at 10 µM (SF-539): -71%; growth at 10 µM (SNB-75 [9]): -26%; growth at 10 µM (BT-549): -43% |
| COc1cc(C)cc(-c2nn(CC#N)cc2-c2ccnc(-c3ccc(N(C)C)cc3)c2)c1 | -15 | 33 | 102 | -1 | 32.4 | 34.7 | 10.1 | 31.6 | -61 | -37 | 0.293 | > 100 | 0.923 | 103 | 105 | 103 | 92 | 106 | 96 | 0.567 | TGI (SNB-19): > 100 µM; CC50 (SNB-19): > 100 µM; GI50 (SNB-75 [7]): 0.286 µM; TGI (SNB-75 [7]): 0.848 µM; CC50 (SNB-75 [7]): > 100 µM; GI50 (UO-31 [8]): 0.619 µM; TGI (UO-31 [8]): 98.7 µM; CC50 (UO-31 [8]): > 100 µM; growth at 1 µM (DU-145): -40%; growth at 10 µM (HCT-116): -44%; growth at 10 µM (SF-539): -38%; growth at 10 µM (SNB-75 [9]): -8%; growth at 10 µM (BT-549): -30% |
| COc1cc(C)cc(-c2c(-c3ccnc(-c4ccc(C(C)=O)cc4)c3)cnn2CC#N)c1 | 102 | 105 | 93 | 20 | 62 | 72.6 | 21.9 | 88.5 | -14 | 9 | 2.26 | > 100 | 6.5 | 100 | 89 | 101 | 87 | 102 | 95 | > 100 | TGI (SNB-19): > 100 µM; CC50 (SNB-19): > 100 µM; GI50 (SNB-75 [7]): 2.08 µM; CC50 (SNB-75 [7]): > 100 µM; GI50 (UO-31 [8]): 2.61 µM; TGI (UO-31 [8]): > 100 µM; CC50 (UO-31 [8]): > 100 µM; growth at 1 µM (DU-145): 16%; growth at 10 µM (HCT-116): -17%; growth at 10 µM (SF-539): -34%; growth at 10 µM (SNB-75 [9]): 1%; growth at 10 µM (BT-549): 24% |
